Measurements as given in ChEMBL document CHEMBL3526048, “In vitro metabolism of rivoglitazone, a novel peroxisome proliferator-activated receptor γ agonist, in rat, monkey, and human liver microsomes and freshly isolated hepatocytes” (Drug Metab Dispos, 2011).

Assays:
Cytochrome P450 2C8 = biological target: T1, Cytochrome P450 2C8 (Homo sapiens, UniProt P10632); experiment: Activity of human CYP2C8 expressed in microsomes isolated from baculovirus infected insect cell assessed as enzyme-mediated 3-(4-((6-methoxy-1-methyl-1H-benzo[d]imidazol-2-yl)methoxy)phenyl)-2-(methylsulfonyl)propanamide formation at 20 uM after 2 hrs by radio-HPLC/LC-MS/MS analysis in presence of NADPH-generating system/SAM; type: ADME
T1 sequence (P10632 whole entry): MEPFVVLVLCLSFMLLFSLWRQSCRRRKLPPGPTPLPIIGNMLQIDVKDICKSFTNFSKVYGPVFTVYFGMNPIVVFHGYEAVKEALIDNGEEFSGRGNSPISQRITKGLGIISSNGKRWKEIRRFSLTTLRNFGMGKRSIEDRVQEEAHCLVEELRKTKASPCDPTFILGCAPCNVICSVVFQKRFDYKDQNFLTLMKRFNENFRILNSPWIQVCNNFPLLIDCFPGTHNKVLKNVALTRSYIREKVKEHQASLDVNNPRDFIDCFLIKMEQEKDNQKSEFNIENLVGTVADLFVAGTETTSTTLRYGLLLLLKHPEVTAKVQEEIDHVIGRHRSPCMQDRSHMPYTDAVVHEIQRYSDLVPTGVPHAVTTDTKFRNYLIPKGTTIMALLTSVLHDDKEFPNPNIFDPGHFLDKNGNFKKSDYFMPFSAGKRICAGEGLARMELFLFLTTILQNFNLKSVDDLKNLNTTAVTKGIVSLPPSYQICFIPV

Cytochrome P450 2C19 = Cytochrome P450 2C19 (Homo sapiens, UniProt P33261); experiment: Activity of human CYP2C19 expressed in microsomes isolated from baculovirus infected insect cell assessed as enzyme-mediated 2-((4-((2,4-dioxothiazolidin-5-yl)methyl)phenoxy)methyl)-1-methyl-1H-benzo[d]imidazol-6-yl hydrogen sulfate formation at 20 uM after 2 hrs by radio-HPLC/LC-MS/MS analysis; type: ADME
Chain of Cytochrome P450 2C19 (P33261 whole entry): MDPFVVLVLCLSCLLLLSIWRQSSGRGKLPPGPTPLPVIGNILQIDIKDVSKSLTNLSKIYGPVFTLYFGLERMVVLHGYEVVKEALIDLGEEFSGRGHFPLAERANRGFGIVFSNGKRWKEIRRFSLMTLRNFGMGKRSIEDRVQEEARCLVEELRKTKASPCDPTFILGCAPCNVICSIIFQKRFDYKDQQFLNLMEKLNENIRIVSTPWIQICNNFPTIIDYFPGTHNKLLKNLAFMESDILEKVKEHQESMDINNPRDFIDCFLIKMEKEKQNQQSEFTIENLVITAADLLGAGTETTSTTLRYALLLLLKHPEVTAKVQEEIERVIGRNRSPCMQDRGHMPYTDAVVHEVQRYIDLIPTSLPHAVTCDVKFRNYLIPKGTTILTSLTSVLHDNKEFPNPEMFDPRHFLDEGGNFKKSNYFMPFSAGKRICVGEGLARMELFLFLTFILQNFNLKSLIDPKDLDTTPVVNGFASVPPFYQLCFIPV
Outline: (§1)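 Baculovirus/insect-cell microsomes expressing single human CYPs, 1 mg/ml protein, with 50 mM potassium phosphate (pH 7.4) or 100 mM Tris-HCl (pH 7.5). NADPH-generating system: 2 mM NADP⁺, 20 mM glucose 6-phosphate, 2 units/ml G6PDH, 10 mM MgCl₂. [¹⁴C]rivoglitazone at 20 μM, 2 h at 37°C with shaking. Control used insect-cell control supersomes. Stopped with acetonitrile; supernatant concentrated under nitrogen; metabolites analysed by radio-HPLC, LC-MS and LC-MS/MS.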

[1] = biological target: T2, UDP-glucuronosyltransferase 2B7 (Homo sapiens, UniProt P16662); experiment: Activity of human UGT2B7 expressed in microsomes isolated from baculovirus infected insect cell assessed as enzyme-mediated 5-hydroxy-5-(4-((6-methoxy-1-methyl-1H-benzo[d]imidazol-2-yl)methoxy)benzyl)thiazolidine-2,4-dione formation at 20 uM after 4 hrs by radio-HPLC/LC-MS/MS analysis in presence of NADPH-generating system and NADPH-generating system/SAM in presence of UDPGA and UDPGA/SAM; type: ADME
T2 sequence (P16662 whole entry): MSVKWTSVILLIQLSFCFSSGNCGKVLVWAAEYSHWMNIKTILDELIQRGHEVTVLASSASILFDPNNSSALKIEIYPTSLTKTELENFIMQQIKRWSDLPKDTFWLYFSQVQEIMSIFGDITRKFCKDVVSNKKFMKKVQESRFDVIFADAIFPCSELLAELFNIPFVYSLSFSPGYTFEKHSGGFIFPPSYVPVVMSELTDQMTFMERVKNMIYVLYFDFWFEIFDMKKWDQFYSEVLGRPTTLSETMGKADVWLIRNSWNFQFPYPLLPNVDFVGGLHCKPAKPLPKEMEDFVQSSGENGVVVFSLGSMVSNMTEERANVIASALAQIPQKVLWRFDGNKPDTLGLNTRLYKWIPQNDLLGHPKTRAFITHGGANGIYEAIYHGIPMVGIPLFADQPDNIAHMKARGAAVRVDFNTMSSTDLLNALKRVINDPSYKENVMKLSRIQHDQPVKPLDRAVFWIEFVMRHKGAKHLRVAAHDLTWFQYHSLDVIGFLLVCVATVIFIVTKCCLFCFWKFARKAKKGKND

[2] = Drug metabolism in human hepatocytes assessed as formation of 2-mercapto-3-(4-((6-methoxy-1-methyl-1H-benzo[d]imidazol-2-yl)methoxy)phenyl)propanamide at 30 uM after 3 hrs by radio-HPLC/LC-MS/MS analysis in presence of NADPH-generating system and NADPH-generating system/SAM; type: ADME, cell-based, Hepatocyte
Liver microsome [3] = experiment: Drug metabolism in Sprague-Dawley rat liver microsomes assessed as formation of 2-hydroxy-3-(4-((6-methoxy-1-methyl-1H-benzo[d]imidazol-2-yl)methoxy)phenyl)propanamide at 20 uM after 2 hrs by radio-HPLC/LC-MS/MS analysis in presence of NADPH-generating system and NADPH-generating system/SAM; type: ADME
Liver microsome [4] = experiment: Drug metabolism in human liver microsomes assessed as formation of (2S,3S,4S,5R,6R)-6-((1-carboxy-2-(4-((6-methoxy-1-methyl-1H-benzo[d]imidazol-2-yl)methoxy)phenyl)ethylthio)carbonylamino)-3,4,5-trihydroxytetrahydro-2H-pyran-2-carboxylic acid at 20 uM after 4 hrs by radio-HPLC/LC-MS/MS analysis in presence of UDPGA and UDPGA/SAM; type: ADME
Cytochrome P450 1A2 = biological target: T3, Cytochrome P450 1A2 (Homo sapiens, UniProt P05177); experiment: Activity of human CYP1A2 expressed in microsomes isolated from baculovirus infected insect cell assessed as enzyme-mediated 5-(4-((6-hydroxy-1-methyl-1H-benzo[d]imidazol-2-yl)methoxy)benzyl)thiazolidine-2,4-dione formation at 20 uM after 2 hrs by radio-HPLC/LC-MS/MS analysis in presence of NADPH-generating system and NADPH-generating system/SAM; type: ADME; outline: as §1
T3 sequence (P05177 whole entry): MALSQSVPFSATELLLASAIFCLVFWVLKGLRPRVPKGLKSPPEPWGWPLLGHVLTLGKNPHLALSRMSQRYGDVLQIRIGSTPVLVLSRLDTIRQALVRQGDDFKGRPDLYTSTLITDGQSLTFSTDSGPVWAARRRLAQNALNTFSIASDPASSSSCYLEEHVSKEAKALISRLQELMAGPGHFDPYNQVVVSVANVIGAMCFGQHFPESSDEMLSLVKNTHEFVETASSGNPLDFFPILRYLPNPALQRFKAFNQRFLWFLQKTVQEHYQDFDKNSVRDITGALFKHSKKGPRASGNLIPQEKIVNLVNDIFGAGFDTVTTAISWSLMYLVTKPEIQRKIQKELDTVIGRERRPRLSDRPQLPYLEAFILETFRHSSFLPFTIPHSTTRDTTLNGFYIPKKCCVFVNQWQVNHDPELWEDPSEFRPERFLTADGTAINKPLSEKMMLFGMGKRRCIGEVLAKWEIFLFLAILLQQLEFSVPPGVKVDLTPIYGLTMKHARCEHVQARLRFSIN

Liver microsome [5] = experiment: Drug level in Sprague-Dawley rat liver microsomes treated with [14C]-rivoglitazone at 20 uM after 2 to 4 hrs by radio-HPLC/LC-MS/MS analysis in presence of UDPGA, UDPGA/SAM and NADPH-generating system; type: ADME

Row | Drug metabolism (Cytochrome P450 2C8) | Drug metabolism (Cytochrome P450 2C19) | Drug metabolism [1] | Drug metabolism [2] | Drug metabolism (Liver microsome [3]) | Drug metabolism (Liver microsome [4]) | Drug metabolism (Cytochrome P450 1A2) | Drug metabolism (Liver microsome [5]) | Compound
1 | metabolite_not_detected | metabolite_not_detected | metabolite_not_detected | metabolite_not_detected | metabolite_detected | metabolite_detected | metabolite_detected | – | COc1ccc2nc(COc3ccc(C[14CH]4SC(=O)NC4=O)cc3)n(C)c2c1.Cl (racemic)
2 | – | – | – | – | – | – | – | metabolite_detected | COc1ccc2nc(COc3ccc(CC(S)C(=O)O)cc3)n(C)c2c1 (stereo not drawn)
